Measurements published in ChEMBL document CHEMBL1147048, “Identification of anti-prion compounds as efficient inhibitors of polyglutamine protein aggregation in a zebrafish model” (J Biol Chem, 2007).
Activity calls are given as the source filed them. No cut-off for these calls is given here.

Key:
[1] = Suppression of aggregation of poly Q102-GFP mutant expressed in zebrafish embryo by filter trap assay
In short: (§1)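 AB wild-type embryos were injected at the 1-2 cell stage with Q102-GFP mRNA. They were then kept in E3 with 1% DMSO plus compound (isoproterenol dissolved in water), with the chorion disrupted; controls received solvent alone. After 24 h at 28.5 °C, lysates were heated in 4% SDS/100 mM DTT, filtered through 0.2 µm cellulose acetate, probed with anti-GFP and quantified by densitometry. Solvent control was set to 100%; n=3-5 injections.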

Danio rerio [2] = species on record: Danio rerio; assay: Suppression of inclusion formation in zebrafish embryo expressing poly Q102-GFP protein after 24 hrs at 1 uM; type: functional, organism-based
N2a = assay: Inhibition of aggregation of poly Q102-GFP in mouse N2a cells by filter trap assay; type: cell-based
Danio rerio [3] = species on record: Danio rerio; assay: Effect on suppression of abnormal morphology and death of zebrafish embryo expressing Q102-GFP; type: organism-based; conditions: in vivo
[4] = Inhibition of detergent insoluble aggregation of mutant poly Q102-GFP expressed in zebrafish embryo at 50 uM by filter trap assay; in short: as §1
[5] = Suppression of aggregation of poly Q102-GFP protein expressed in zebrafish embryo at 10 uM by filter trap assay; in short: as §1

With `Nc1c(/N=N/c2ccc(-c3ccc(/N=N/c4cc(S(=O)(=O)O)c5ccccc5c4N)cc3)cc2)cc(S(=O)(=O)O)c2ccccc12` as the compound, how does the Activity [1] read?
The Activity was “Active”.

For `COc1c(C)c2c(c(O)c1C/C=C(\C)CCC(=O)O)C(=O)OC2`, which Activity (Danio rerio [2]) is on record?
Its Activity is “inactive”.

For `Cc1cc(O)c(C)c2sc(N)nc12`, which Activity (N2a) is on record?
The Activity was “Active”.

And the Activity (Danio rerio [3])?
Its Activity is “Not Active”.

And the Activity [1]?
The Activity was “Active”.

For `O=C(N/N=C/c1ccc2ccccc2c1)c1cccc(Cl)c1`, which Activity (N2a) is on record?
Its Activity is “Active”.

What about the Activity (Danio rerio [3]) of the same compound?
Its Activity is “Not Active”.

What about the Activity [4] of the same compound?
The Activity was “Active”.

Which Activity (N2a) does the source give for `O=C(N/N=C/c1ccc2ccccc2c1)c1ccc(O)c(O)c1` here?
The Activity was “Active”.

And the Activity (Danio rerio [3])?
The Activity was “Not Active”.

What about the Activity [4] of the same compound?
Its Activity is “Active”.

Which Activity (N2a) does the source give for `COc1cc(/C=N/N=C(N)N)ccc1OCc1c(C)c(C)c(Br)c(C)c1C.Cl` here?
The Activity was “Active”.

And the Activity (Danio rerio [3])?
The Activity was “Not Active”.

With `CC(C)NCC(O)c1ccc(O)c(O)c1` (centres undefined) as the compound, how does the Activity [5] read?
Its Activity is “inactive”.
